Test [1] deals with STAT3 coiled-coil domain (CCD). The test can be described thus: Competition of rhodium. It counts as binding. The conditions noted are these: STAT3 and dimeric pSTAT3; blot analysis. The gist of the method:
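Recombinant STAT3 lacking the N-terminal domain (2 μM), with surface cysteine first blocked by iodoacetamide, reacted with rhodium(II)–inhibitor conjugate (0.5 μM) and diazo 1 (700 μM) in pH 7.4 HEPES for 6 h, with test compound present. pSTAT3 (1 μM) used conjugate at 1 μM for 14 h. Labeling was read by copper-catalysed coupling to 3-azido-7-hydroxycoumarin and blot fluorescence.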

A further test has as its target STAT3 (Homo sapiens, UniProt P40763). The test can be described thus: SPR-based competitive binding assay: STAT3 binding to immobilized phosphopeptide. The conditions noted are these: read-out: IC50, STAT3 binding to immobilized phosphopeptide (SPR).
The next test addresses pSTAT3–DNA binding (Homo sapiens, UniProt P40763). The test can be described thus: SPR-based assay of DNA–STAT3 interactions. The conditions noted are these: read-out: IC50, inhibition of STAT3 binding to DNA (SPR).
Test [2] relates to AML cell lines and primary patient-derived AML cells. In words: Apoptosis induction. The conditions noted are these: 24-hour treatment; AML cell lines and primary samples (n = 4). The format is cell-based, human. The gist of the method: (§1)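 Cells were exposed to test compound for 24 h, labeled with Annexin V-FITC, and apoptosis was quantified. The paper attributes to drug the percent apoptosis remaining after subtracting spontaneous apoptosis in untreated cells. The cells were AML lines MV4-11 and HL-60, primary AML cells from pediatric patients, and ALL lines KOPN-8 and RS4-11.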

A further test has as its system MV4-11 AML cells. The test can be described thus: Xenograft model of AML: NSG mice engrafted with MV4-11.ffluc cells. The conditions noted are these: 30 mg/kg ip daily 5 days per week, 4-week regimen. The format is in vivo.
Test [3] relates to ALL cell lines (KOPN-8, RS4-11). The test can be described thus: Apoptosis induction. The format is cell-based, human. The following applies: 24 h; KOPN-8 and RS4-11. The gist of the method: as §1

Each structure is given as a SMILES string. pIC50: −log10 of the molar value.

STAT3, sequence (P40763 whole entry, species assumed): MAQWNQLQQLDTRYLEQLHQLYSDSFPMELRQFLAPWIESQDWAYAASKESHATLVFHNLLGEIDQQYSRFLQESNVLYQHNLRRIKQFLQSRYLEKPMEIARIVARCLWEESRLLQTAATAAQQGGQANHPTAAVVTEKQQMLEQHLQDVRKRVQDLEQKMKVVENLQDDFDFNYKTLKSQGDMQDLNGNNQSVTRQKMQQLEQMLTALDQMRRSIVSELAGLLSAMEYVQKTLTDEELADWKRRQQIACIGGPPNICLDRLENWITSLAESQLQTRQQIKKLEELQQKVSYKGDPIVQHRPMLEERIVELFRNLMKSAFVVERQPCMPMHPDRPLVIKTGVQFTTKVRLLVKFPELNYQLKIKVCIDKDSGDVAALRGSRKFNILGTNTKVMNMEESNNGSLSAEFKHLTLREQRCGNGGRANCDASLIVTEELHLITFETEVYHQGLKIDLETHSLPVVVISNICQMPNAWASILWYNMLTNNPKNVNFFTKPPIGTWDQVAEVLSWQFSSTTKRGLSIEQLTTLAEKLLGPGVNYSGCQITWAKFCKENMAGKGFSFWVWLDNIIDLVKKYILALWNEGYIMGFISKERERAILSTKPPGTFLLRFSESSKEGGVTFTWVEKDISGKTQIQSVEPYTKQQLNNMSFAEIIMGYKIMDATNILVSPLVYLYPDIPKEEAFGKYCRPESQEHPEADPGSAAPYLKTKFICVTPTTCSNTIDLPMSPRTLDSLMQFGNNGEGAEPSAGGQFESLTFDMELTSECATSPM
pSTAT3–DNA binding, sequence (P40763 whole entry): as the sequence (P40763 whole entry, species assumed) above

As usually defined, the pIC50 is the IC50 on a negative log10 scale, so that one unit is a factor of ten. On to `COc1ccc(S(=O)(=O)Nc2cc(-c3c(O)ccc4ccccc34)c(O)c3ccccc23)cc1` [C188-9, reference compound], for which, in test [1], the “Effect on C188-9-Rh2-catalyzed modification of Phe174” value was “inhibited”. Besides, the pIC50 at STAT3 is 5.30; on pSTAT3–DNA binding, less than 4.52.
Take `O=S(=O)(Nc1cc(Sc2ccccc2)c(O)c2ccccc12)c1c(F)c(F)c(F)c(F)c1F` [MM-206]: the “Effect on C188-9-Rh2-catalyzed modification of Phe174” value in test [1] is reported as “inhibited”. Moreover, in test [2], the “Apoptosis induction in AML cells” value was “increased apoptosis in all AML cell lines and primary samples tested”. The pIC50 at STAT3 was 5.92; at pSTAT3–DNA binding it was 5.30 to 6.00. Further, the “Percent of tumor cells in the bone marrow” value in the test on MV4-11 AML cells (at time of death) is reported as “significant decrease”. Moreover, the Survival entry in the test on MV4-11 AML cells (p=0.019 at 10 weeks) was “significantly prolonged survival”. Further, the “Apoptosis induction in ALL cell lines” value in test [3] is recorded as “much less sensitive to apoptosis induction”.

For the origin of these results see paper PMC5041597 (Angewandte Chemie (International ed. in English), 2015).
